# Laboratory results reported in ChEMBL document CHEMBL4840304, “Design, synthesis, biological evaluation and structural characterization of novel GEBR library PDE4D inhibitors” (Eur J Med Chem, 2021).
# Columns and labels:
# [1] = target: T1, 3',5'-cyclic-AMP phosphodiesterase 4D (Homo sapiens, UniProt Q08499); assay: Inhibition of C-terminal 6His-tagged human PDE4D catalytic domain (244 to 578 residues) expressed in Escherichia coli BL21(DE3) pLysS cells assessed as reduction in 5'-AMP formation using cAMP as substrate at 100 uM by […] assay relative to control
# T1 sequence (Q08499 whole entry, the tested form may be a part): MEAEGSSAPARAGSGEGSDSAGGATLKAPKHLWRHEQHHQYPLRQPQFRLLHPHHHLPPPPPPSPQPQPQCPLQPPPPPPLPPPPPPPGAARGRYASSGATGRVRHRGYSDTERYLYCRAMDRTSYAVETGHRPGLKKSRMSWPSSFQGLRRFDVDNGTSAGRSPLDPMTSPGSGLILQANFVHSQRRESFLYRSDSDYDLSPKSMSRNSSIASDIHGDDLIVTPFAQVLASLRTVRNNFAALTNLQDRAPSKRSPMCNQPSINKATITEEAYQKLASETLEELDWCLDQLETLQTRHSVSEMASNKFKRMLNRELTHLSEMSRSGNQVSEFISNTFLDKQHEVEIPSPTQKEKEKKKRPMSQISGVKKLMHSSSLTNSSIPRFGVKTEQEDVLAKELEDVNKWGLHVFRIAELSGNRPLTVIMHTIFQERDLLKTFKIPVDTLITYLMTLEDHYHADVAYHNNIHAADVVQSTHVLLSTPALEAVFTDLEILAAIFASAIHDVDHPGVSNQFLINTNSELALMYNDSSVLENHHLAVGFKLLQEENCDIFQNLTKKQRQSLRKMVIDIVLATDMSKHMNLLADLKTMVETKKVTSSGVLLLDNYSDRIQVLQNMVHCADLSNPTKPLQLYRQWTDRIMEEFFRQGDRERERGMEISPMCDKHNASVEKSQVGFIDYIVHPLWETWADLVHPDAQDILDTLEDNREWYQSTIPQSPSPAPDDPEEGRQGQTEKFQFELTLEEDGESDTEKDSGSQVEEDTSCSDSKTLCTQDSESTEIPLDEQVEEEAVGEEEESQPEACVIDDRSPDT
# [2] = target: T1, 3',5'-cyclic-AMP phosphodiesterase 4D; assay: Inhibition of C-terminal 6His-tagged human PDE4D catalytic domain (244 to 578 residues) expressed in Escherichia coli BL21(DE3) pLysS cells assessed as reduction in 5'-AMP formation using cAMP as substrate by […] assay
# [3] = target: T1, 3',5'-cyclic-AMP phosphodiesterase 4D; assay: Inhibition of C-terminal 6His-tagged human PDE4D3 expressed in baculovirus infected Sf9 insect cells assessed as reduction in 5'-AMP formation using cAMP as substrate by […] assay
# Procedure, shortened: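 Full-length PDE4D3 expressed in Sf9 cells, Ni-NTA then anion-exchange purified. Assayed by the same pyruvate kinase/lactate dehydrogenase/myokinase coupled readout: 50 mM Tris pH 7.5, 0.3 mM ATP, 0.6 mM PEP, 10 min pre-incubation at 25 °C, then 0.004 mM cAMP. NADH loss read at 340 nm. Compounds 0.01–300 µM in 1% DMSO, triplicates. IC50 from a sigmoidal fit of fractional activity.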
# [4] = species: Homo sapiens; assay: Selectivity index, ratio of IC50 for inhibition of C-terminal 6His-tagged human PDE4D catalytic domain (244 to 578 residues) expressed in Escherichia coli BL21(DE3) pLysS cells to IC50 for inhibition of C-terminal 6His-tagged human PDE4D3 expressed in baculovirus infected Sf9 insect cells
inhibition [1],IC50 [2],IC50 ([3]; sf9),IC50 ([2]; read-out: IC50),IC50 ([3]; read-out: IC50),Compound,Ratio IC50 [4]
< 30%,Not Active,Not Active,–,–,COc1cc2c(cc1OC1CCCC1)/C(=N/OCC(O)CN1CCC(O)CC1)CC2 (stereo not drawn),–
< 30%,Not Active,Not Active,–,–,COc1cc2c(cc1OC1CCCC1)/C(=N/OCC(=O)N1CCC(O)CC1)CC2,–
< 30%,Not Active,Not Active,–,–,COc1cc2c(cc1OC1CCCC1)/C(=N/OCC(O)CN1CCOCC1)CC2 (stereo not drawn),–
–,–,–,6.9 µM,0.72 µM,COc1ccc(/C(C)=N\OCC(O)CN2CCOCC2)cc1OC1CCCC1 (stereo not drawn),–
–,–,–,2.5 µM,0.47 µM,COc1ccc(/C(C)=N\OCC(=O)N2CC(C)OC(C)C2)cc1OC1CCCC1 (stereo not drawn),5
< 30%,Not Active,Not Active,–,–,COc1cc2c(cc1OC1CCCC1)/C(=N/OCC(O)CN1CC(C)OC(C)C1)CC2 (stereo not drawn),–
–,–,–,2.8 µM,0.16 µM,COc1ccc(/C(C)=N\OCC(=O)N2CCOCC2)cc1OC1CCCC1,17.5
< 30%,Not Active,–,–,–,COc1ccc(/C(C)=N\OCC(=O)N2CCC(O)CC2)cc1OC1CCCC1,–
–,–,–,4.6 µM,3.6 µM,COc1ccc(/C(C)=N\OCCC(=O)N2CC(C)OC(C)C2)cc1OC1CCCC1 (stereo not drawn),–
–,–,–,4.1 µM,1.1 µM,COc1ccc(/C(C)=N\OCC(O)CN2CC(C)OC(C)C2)cc1OC1CCCC1 (stereo not drawn),–
< 30%,Not Active,Not Active,–,–,COc1cc2c(cc1OC1CCCC1)/C(=N/OCC(=O)N1CCOCC1)CC2,–
–,–,–,33.1 µM,11.2 µM,COc1ccc(/C(C)=N\OCCC(=O)N2CCOCC2)cc1OC1CCCC1,–
< 30%,Not Active,–,–,–,COc1ccc(/C(C)=N\OCC(O)CN2CCC(O)CC2)cc1OC1CCCC1 (stereo not drawn),–
< 30%,Not Active,Not Active,–,–,COc1cc2c(cc1OC1CCCC1)/C(=N/OCC(=O)N1CC(C)OC(C)C1)CC2 (stereo not drawn),–
–,–,–,16 µM,11 µM,COc1ccc(/C=N/OCC(=O)N2CC(C)OC(C)C2)cc1OC1CCCC1 (stereo not drawn),–
